Only some compounds are listed: those with a hit (about 1.9% of all), similar ones and a draw of the others.
PP5 inh – PP5 phosphatase inhibitors, primary screen, biochemical, fluorescence. Serine/threonine-protein phosphatase 5 (Homo sapiens), P53041. purified PP5c, OMFP substrate fluorescence. inhibition, % at 6.7 µM. 320,000 compounds, 0.18% hits;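 active = inhibition above the campaign's mean inhibition across all tested compounds plus 3 SD, cut at about 9.5% in these data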;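 note: 0% = DMSO only and 100% = 100 µM cantharidin control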
HCV NS3 hel inh – inhibitors of HCV NS3 helicase, primary screen, biochemical, Cy5 molecular beacon fluorescence | inhibition, % at 10.9 µM | 290,000 compounds, 0.56% hits | AID 1800, 2009 | NS3 helicase DNA unwinding | Hepatitis C virus NS3 helicase;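 active = inhibition above the mean of all tested compounds plus 3 SD, set per campaign, cut at about 35% in these data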;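 note: 0% = DMSO wells and 100% = thioflavine S control wells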
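test system = hepatitis C virus NS3 helicase domain fragment enzyme | reagent = annealed dual-labelled DNA beacon duplex, ATP-started | times = 1 h at 25 °C | detection = Cy5 fluorescence, 0 and 60 min reads | read-out basis = percent inhibition from t60/t0 fluorescence ratio | control set = DMSO and thioflavine S | replication = one well per compound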
PP1 inh – PP1-alpha phosphatase inhibitors, primary screen, counter-screen for PP5 inhibitor project, biochemical, fluorescence, OMFP substrate, single point; inhibition, % at 6.7 µM; AID 2235, 2010; purified PP1alpha; 320,000 compounds, 0.9% hits;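 active = inhibition above the mean inhibition of all tested compounds plus 3 SD, computed separately for each screening campaign, cut at about 15% in these data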
Target sequence (P62136 whole entry, looked up): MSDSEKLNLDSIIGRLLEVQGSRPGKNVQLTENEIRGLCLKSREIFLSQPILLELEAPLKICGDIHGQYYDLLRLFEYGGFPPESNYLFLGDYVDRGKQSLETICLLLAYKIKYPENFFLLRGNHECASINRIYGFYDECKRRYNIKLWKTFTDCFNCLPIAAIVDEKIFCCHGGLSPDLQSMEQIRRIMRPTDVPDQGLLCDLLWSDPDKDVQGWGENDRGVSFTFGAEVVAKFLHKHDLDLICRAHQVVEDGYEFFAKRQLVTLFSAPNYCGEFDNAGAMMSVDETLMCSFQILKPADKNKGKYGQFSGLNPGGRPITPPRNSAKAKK
HIF activator – HIF pathway transcriptional activators, primary screen, cell-based, U2OS HRE-luciferase, luminescence | U2OS HRE-luciferase reporter; normalized: DMSO 0%, desferrioxamine 100% | activation, % at 7.5 µM (by protocol) | 300,000 compounds, 0.32% hits;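 active = mean activation of at least 10% of the iron chelator positive control signal, with at least half of replicates also reaching 10%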
DNA FID counter – compounds displacing fluorescent DNA intercalator, primary screen, artefact control for HCV NS3 helicase inhibitor project, biochemical, FID fluorescence; DNA fluorescent intercalator displacement; inhibition, % at 7.9 µM; 290,000 compounds, 0.17% hits; AID 1845, 2009; in the data active = inhibition above about 37%;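 note: 0% = vehicle and 100% = reference compound; higher means more ethidium bromide displaced from hairpin DNA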
* hit, by the source's call.

CCCN(CCC)CCCNC(=S)Nc1ccc2nc(N3CCN(C)CC3)cc(C)c2c1 was read as PP5 inh -2, HCV NS3 hel inh 4, PP1 inh -2, HIF activator 0 and DNA FID counter 44*.
For O=C(NC1CCCCC1)C1CCN(C(=O)c2ccc(Cl)cc2)CC1 the results were PP5 inh 2, HCV NS3 hel inh 3, PP1 inh 1, HIF activator 0 and DNA FID counter -36.
For CCc1cc(=O)[nH]c(SCC(=O)NCc2ccc3c(c2)OCO3)n1 the results were PP5 inh 0, PP1 inh -3 and HIF activator 0.
Screening CCOc1ccc(CN2CCC(n3nccc3NC(=O)CCCc3ccccc3)CC2)cc1 returned PP5 inh 3, HCV NS3 hel inh -39, PP1 inh 3, HIF activator 0 and DNA FID counter 38*.
C#CCOCCOCCOCCNc1nc(N2CCN(C(=O)[C@H](Cc3ccc(O)cc3)n3cc([C@@H](N)C(C)CC)nn3)CC2)nc(N2CCN(C(=O)[C@H](CCCCN)n3cc([C@@H](N)CC(C)C)nn3)CC2)n1 (stereo not given in full) was read as PP5 inh 2, HCV NS3 hel inh -77, PP1 inh 0, HIF activator -1 and DNA FID counter 43*.
Screening Cc1ccc2nc(-c3ccc(SCC(=O)Nc4nc(C)cs4)nc3)[nH]c2c1 returned PP5 inh -1, HCV NS3 hel inh 2, PP1 inh -1, HIF activator 0 and DNA FID counter -2.
`CSCCC(NC(=O)c1ccccc1)C(=O)N/N=C(\C)c1ccccc1` (stereo not given) gave PP5 inh -2, HCV NS3 hel inh -8, PP1 inh -4, HIF activator 0 and DNA FID counter -5.
Screening O=C(COc1ccc2ccccc2c1)Nc1ccc(S(=O)(=O)N2CCCCCC2)cc1 returned PP5 inh 0, HCV NS3 hel inh -2, PP1 inh 17*, HIF activator -24 and DNA FID counter -6.
CCN(CC)c1ccc2cc(S(=O)(=O)c3ccc(C)cc3)c(=O)oc2c1 was read as PP5 inh 0, HCV NS3 hel inh 9, PP1 inh 1, HIF activator 0 and DNA FID counter -1.
For Cc1cc(C)n(CCc2nc(-c3ccco3)cs2)n1 the results were PP5 inh 2, HCV NS3 hel inh 12, PP1 inh 3, HIF activator 0 and DNA FID counter -25.
For O=C(CSc1nnc(NC(=O)C2CC2)s1)NCc1ccccc1 the results were PP5 inh 1, HCV NS3 hel inh 3, PP1 inh -1, HIF activator 0 and DNA FID counter -2.
Screening Cc1cccc(C(=O)NCCC(=O)NCc2ccccc2Cl)c1 returned PP5 inh 3 and PP1 inh -2.
For CCS(=O)(=O)N1CCC(NC(=O)C(Cc2ccc(OC)c(OC)c2)NC(C)=O)CC1 (stereo not given) the results were PP5 inh 3, HCV NS3 hel inh -9, PP1 inh -2, HIF activator -23 and DNA FID counter -1.
For CC[N+](CC)(CC)CCCCOc1ccc2c(c1)C(=O)c1cc(OCCCC[N+](CC)(CC)CC)ccc1-2 the results were PP5 inh 0, HCV NS3 hel inh -16, PP1 inh 3, HIF activator 0 and DNA FID counter 90*.
CCn1c2ccccc2c2cc(CNCCCN3CCOCC3)ccc21 was read as PP5 inh 0, HCV NS3 hel inh -53, PP1 inh 0, HIF activator 1 and DNA FID counter 47*.
Screening O=c1oc2cc([N+](=O)[O-])ccc2nc1/C=C(\O)c1cccc(Br)c1 returned PP5 inh 6, HCV NS3 hel inh 14, PP1 inh -1, HIF activator 16* and DNA FID counter -9.
Screening CCn1cc(C(=O)NCCN(C)C)c(=O)c2cc(F)c(N3CCN(C)CC3)cc21 returned PP5 inh 1, HCV NS3 hel inh 15, PP1 inh -3, HIF activator 0 and DNA FID counter 56*.
Screening COc1ccc(N2CSC3=C(C#N)C(c4cc(OC)c(OC)cc4OC)CC(=O)N3C2)c(OC)c1 (stereo not given) returned PP5 inh 1, HCV NS3 hel inh 66*, PP1 inh 0, HIF activator 0 and DNA FID counter -30.
CN1C(=O)C(=O)/C(=C(/O)c2ccc(Br)cc2)C1c1ccc(F)cc1 (stereo not given) was read as PP5 inh -1, HCV NS3 hel inh 12, PP1 inh 2, HIF activator 0 and DNA FID counter -23.
For CC(=O)N1CCN(S(=O)(=O)c2ccc(S(=O)(=O)NCC(C)C)cc2)CC1 the results were PP5 inh -5, HCV NS3 hel inh 5, PP1 inh 16*, HIF activator -1 and DNA FID counter -8.
CC(C)(C)c1csc(NNC(=O)c2ccc(Br)cc2)n1 was read as PP5 inh 3, HCV NS3 hel inh 1, PP1 inh 1, HIF activator 11* and DNA FID counter -22.
For CC(=O)Nc1ccc(NC(=O)CSc2nc(N)c(NC(=O)c3ccccc3F)c(=O)[nH]2)cc1 the results were PP5 inh -1, HCV NS3 hel inh 8, PP1 inh 0, HIF activator 0 and DNA FID counter -1.
For COc1ccc(CNC(=O)c2cc(-c3cccs3)on2)cc1 the results were PP5 inh 1, HCV NS3 hel inh -2, PP1 inh 5, HIF activator 0 and DNA FID counter -9.
For CCOC(=O)c1c(-c2ccccc2)oc2cc(CN(C)C)c(O)c(CN(C)C)c12 the results were PP5 inh -1, HCV NS3 hel inh 15, PP1 inh 2, HIF activator 12* and DNA FID counter -11.
O=C(CSc1nnc(SCc2cccc3ccccc23)s1)N/N=C/C=C/c1ccccc1[N+](=O)[O-] was read as PP5 inh 1, HCV NS3 hel inh -8, PP1 inh 16*, HIF activator 0 and DNA FID counter 0.
COC(=O)c1cn(C)c2ccc(S(=O)(=O)N3CCCCC3)cc2c1=O was read as HCV NS3 hel inh 0, HIF activator 90* and DNA FID counter -6.
Screening COc1cccc(C(NC(C)=O)c2ccc3cccnc3c2O)c1 (stereo not given) returned PP5 inh 2, HCV NS3 hel inh 31, PP1 inh -1, HIF activator 38* and DNA FID counter -12.
`OCCNc1c2ccccc2nc2ccccc12` gave PP5 inh -1, HCV NS3 hel inh -1, PP1 inh -4, HIF activator 24* and DNA FID counter 19.
O=[N+]([O-])c1ccccc1S(=O)(=O)N1CCSCC1 was read as PP5 inh -1 and PP1 inh -5.
Screening CCc1nnc(NS(=O)(=O)c2ccc(NC(=O)c3cccc([N+](=O)[O-])c3)cc2)s1 returned PP5 inh 2, HCV NS3 hel inh 1, PP1 inh -1, HIF activator 0 and DNA FID counter -34.

Compound activity: PubChem BioAssay, several laboratories
